Source: ChEMBL document CHEMBL1125728, “Dopamine autoreceptor agonists as potential antipsychotics. 2. (Aminoalkoxy)-4H-1-benzopyran-4-ones” (J Med Chem, 1991)

Columns and labels:
Dopamine receptor = assay: Compound was tested for its inhibitory effect on the binding profile in Dopamine receptor using [3H]N-propylnorapomorphine in rat brain.; format: tissue-based
Procedure, shortened: (§1)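 Rat brain receptor binding with the stated radioligands. IC50 obtained by nonlinear regression from four to five concentrations. [3H]flupenthixol and [3H]N-propylnorapomorphine values come from four independent determinations each, and the [3H]haloperidol value from two experiments. Remaining ligands were determined once.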

Rattus norvegicus [1] = assay: Percentage of rats showing signs of stereotyped behavior at 30 mg/kg peroral dose and animals observed for 60 min postdose.; conditions: route oral
D(1A) dopamine receptor = D(1A) dopamine receptor (Rattus norvegicus, UniProt P18901); assay: Compound was tested for its inhibitory effect on the binding profile in Dopamine receptor D1 using [3H]flupenthixol in rat brain.; format: tissue-based; procedure, shortened: as §1
Mus musculus = assay: Inhibition of mouse intraperitoneally.; format: functional; conditions: ip
Procedure, shortened: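 Inhibition of exploratory locomotor activity, scored together with motor coordination (ataxia). ED50 generated from four to five doses, with 5–12 animals per dose.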

Rattus norvegicus [2] = assay: Compound tested for its effective dose to inhibit rat locomotor activity after sc administration of the compound.; format: functional
Procedure, shortened: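 Rats dosed sc, with locomotor activity recorded for 30 min immediately after dosing. ED50 generated from four to five doses using 5–12 animals per dose, reported with ±95% confidence limits.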

[3] = target: T1, Adrenergic receptor alpha-2 (Rattus norvegicus, UniProt P22086+P19328+P22909); assay: Compound was tested for its inhibitory effect on the binding profile in Alpha-2 adrenergic receptor using [3H]p-aminoclonidine in rat brain.; format: tissue-based; procedure, shortened: as §1
T1 sequence (P22086 whole entry): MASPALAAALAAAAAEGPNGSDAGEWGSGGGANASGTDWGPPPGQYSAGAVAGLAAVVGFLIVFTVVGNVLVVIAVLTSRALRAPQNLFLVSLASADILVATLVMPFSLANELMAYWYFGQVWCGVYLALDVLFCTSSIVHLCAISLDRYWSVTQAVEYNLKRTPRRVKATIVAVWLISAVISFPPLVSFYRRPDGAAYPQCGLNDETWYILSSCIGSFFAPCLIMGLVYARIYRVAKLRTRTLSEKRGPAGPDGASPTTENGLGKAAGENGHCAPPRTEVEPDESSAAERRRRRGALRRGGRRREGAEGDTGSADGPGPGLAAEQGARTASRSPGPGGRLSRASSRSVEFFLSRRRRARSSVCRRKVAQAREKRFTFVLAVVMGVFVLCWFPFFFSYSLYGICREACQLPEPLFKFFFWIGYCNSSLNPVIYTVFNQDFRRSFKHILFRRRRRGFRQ
T1 sequence (P19328 whole entry): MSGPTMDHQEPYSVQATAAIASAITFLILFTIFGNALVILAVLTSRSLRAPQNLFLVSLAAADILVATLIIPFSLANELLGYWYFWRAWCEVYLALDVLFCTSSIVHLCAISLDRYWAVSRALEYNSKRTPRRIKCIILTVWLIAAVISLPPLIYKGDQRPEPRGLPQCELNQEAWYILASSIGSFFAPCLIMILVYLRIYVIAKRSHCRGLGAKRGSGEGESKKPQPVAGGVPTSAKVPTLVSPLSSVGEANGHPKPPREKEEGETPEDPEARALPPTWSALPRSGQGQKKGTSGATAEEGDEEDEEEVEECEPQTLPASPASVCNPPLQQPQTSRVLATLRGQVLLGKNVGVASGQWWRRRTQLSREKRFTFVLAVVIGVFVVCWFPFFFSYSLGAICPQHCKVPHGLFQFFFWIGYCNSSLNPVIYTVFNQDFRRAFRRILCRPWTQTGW
T1 sequence (P22909 whole entry): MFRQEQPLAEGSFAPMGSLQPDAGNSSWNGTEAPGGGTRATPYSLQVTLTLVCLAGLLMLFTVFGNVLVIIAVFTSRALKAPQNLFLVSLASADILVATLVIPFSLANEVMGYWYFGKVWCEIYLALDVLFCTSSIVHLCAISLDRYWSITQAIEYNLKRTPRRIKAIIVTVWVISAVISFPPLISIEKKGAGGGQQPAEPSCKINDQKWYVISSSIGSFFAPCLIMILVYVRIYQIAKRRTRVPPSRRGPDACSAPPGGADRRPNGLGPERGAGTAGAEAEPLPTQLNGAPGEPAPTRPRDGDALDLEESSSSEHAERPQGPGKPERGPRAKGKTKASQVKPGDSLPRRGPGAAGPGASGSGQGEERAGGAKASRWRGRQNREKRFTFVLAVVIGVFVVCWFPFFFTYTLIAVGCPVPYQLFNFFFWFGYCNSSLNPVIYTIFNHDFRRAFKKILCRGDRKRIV

Sequence of D(1A) dopamine receptor (P18901 whole entry): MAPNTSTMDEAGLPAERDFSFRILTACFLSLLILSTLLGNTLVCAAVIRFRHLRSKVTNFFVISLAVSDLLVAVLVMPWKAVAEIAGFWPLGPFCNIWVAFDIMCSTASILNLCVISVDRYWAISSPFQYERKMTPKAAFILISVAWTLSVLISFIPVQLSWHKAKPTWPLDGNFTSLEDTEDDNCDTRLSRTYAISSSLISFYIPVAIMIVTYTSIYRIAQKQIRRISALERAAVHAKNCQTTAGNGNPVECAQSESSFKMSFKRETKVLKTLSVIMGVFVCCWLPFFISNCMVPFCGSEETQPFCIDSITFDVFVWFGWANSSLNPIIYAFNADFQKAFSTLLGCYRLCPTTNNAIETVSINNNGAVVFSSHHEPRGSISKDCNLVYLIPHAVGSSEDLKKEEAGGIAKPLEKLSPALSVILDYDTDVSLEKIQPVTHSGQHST

Compound O=c1ccoc2cc(OCCCN3CCN(c4ccccn4)CC3)ccc12 has an IC50 (Dopamine receptor) of 0.059 µM, an Animals (Rattus norvegicus [1]) of 0% and an IC50 (D(1A) dopamine receptor) of 21.7 µM. It also gave an ED50 (Mus musculus) of 1.3 mg/kg, an ED50 (Rattus norvegicus [2]) of 0.58 mg/kg and an IC50 [3] of 2.6 µM.
